Compound activity deposited in PubChem BioAssay by Sanford-Burnham Center for Chemical Genomics.
SENP1 FRET inh: blocks the human SENP1 SUMO protease catalytic domain; 360,000 compounds, 0.21% hits; inhibition, % at 10 µM; recombinant SENP1 catalytic domain, CyPet-SUMO1-YPet FRET cleavage; AID 624204;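 active = inhibition at least 30% at 10 µM, raw YFP signal under a set limit, fluorescence ratio 0.5 to 1.5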;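 also: 0% = enzyme with DMSO and 100% = no enzyme wells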
Target sequence (Q9P0U3 419-644 limits assumed): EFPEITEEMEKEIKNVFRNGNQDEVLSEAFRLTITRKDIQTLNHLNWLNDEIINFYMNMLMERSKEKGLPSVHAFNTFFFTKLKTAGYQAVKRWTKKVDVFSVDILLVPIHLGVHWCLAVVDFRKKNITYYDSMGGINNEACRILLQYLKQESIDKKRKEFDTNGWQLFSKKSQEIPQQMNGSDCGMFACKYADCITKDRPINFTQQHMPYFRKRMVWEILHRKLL
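material = recombinant human SENP1 catalytic domain, His6-tagged | quantity = 20 pM enzyme | reagent = 25 nM SUMO1 FRET substrate | compound dosing = 10 µM single point, 0.5% DMSO | timing = 50 min enzyme reaction, room temperature, light-protected | detection = FRET, CFP and YFP emission | control set = no-enzyme low, enzyme-DMSO high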
EBI2 antag: antagonists of human EBI2 receptor; EBI2 beta-arrestin recruitment, luminescence, 7a,25-OHC stimulated; inhibition, % at 5 µM; 360,000 compounds, 0.81% hits; AID 651636; in the data active = inhibition above about 38%;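 also: enzyme fragment complementation signal reports receptor beta-arrestin coupling in cells; 0% = agonist plus DMSO wells and 100% = wells without agonist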
Target sequence (P32249 whole entry, looked up, the tested form may be a part): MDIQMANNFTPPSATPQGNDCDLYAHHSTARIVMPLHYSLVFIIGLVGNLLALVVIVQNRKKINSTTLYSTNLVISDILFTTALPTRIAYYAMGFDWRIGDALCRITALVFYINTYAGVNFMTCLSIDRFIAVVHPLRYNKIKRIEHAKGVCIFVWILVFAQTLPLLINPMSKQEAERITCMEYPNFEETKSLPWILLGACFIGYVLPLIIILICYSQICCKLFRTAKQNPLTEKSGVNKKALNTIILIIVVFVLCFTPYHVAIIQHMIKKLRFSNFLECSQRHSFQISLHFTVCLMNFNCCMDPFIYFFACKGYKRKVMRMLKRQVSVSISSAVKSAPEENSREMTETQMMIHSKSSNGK
MPTP block: blocks calcium-induced mitochondrial swelling. isolated mouse mitochondria, Ca2+ swelling absorbance, 30 min. inhibition, % at 10 µM. 360,000 compounds, 1.4% hits;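 active = inhibition of 50% or more, scaled per plate between neutral and stimulator controls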;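 also: 0% = DMSO wells given calcium and 100% = 1 mM EGTA wells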
NR3A LBD binder: modulates the human NR3A ligand-binding domain. 340,000 compounds, 2.5% hits. NR3A LBD differential scanning fluorimetry, Tm shift; 0% = protein alone, 100% = glycine-bound protein. Tm shift relative to glycine control, % at 25 µM. AID 1259313;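 active = melting temperature shift of at least 10% of the positive control shift, at one fixed dose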
EBI2 antag conf: EBI2 (human) antagonism, single concentration confirmation. shares compounds with EBI2 antag. EBI2 beta-arrestin luminescence, 7a,25-OHC antagonism. inhibition, % at 5 µM. 2,400 compounds, 29% hits. AID 651997;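 active = inhibition of at least 50%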
EBI2 agonist: activates EBI2, counter-screen for EBI2 antagonists; shares compounds with EBI2 antag; EBI2-expressing cells, agonist mode, luminescence, 60 min; 0% vehicle, 100% 7α,25-dihydroxycholesterol control; activation, % at 5 µM; 2,400 tested, under 10 active;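 active = activation of at least 50%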
bGal counter: counter-screen for EBI2 antagonists: E. coli beta-galactosidase inhibition; shares compounds with EBI2 antag; purified beta-galactosidase, luminescent Galacton Star, 15 min; inhibition, % at 5 µM; 2,400 compounds, 1% hits;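 active = replicate-average signal at least 3 plate SD below neutral wells, shown as high inhibition, flagging enzyme-inhibiting false positives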;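 also: 0% = DMSO wells with enzyme and 100% = wells lacking enzyme; higher means stronger loss of beta-gal luminescence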
An asterisk follows results filed as active; . = no result given. Only some compounds are listed: those with a hit (about 4.4% of all), similar ones and a draw of the others.

SMILES	SENP1 FRET inh	EBI2 antag	MPTP block	NR3A LBD binder	EBI2 antag conf	EBI2 agonist	bGal counter
Nc1c(C(=O)Nc2ccccc2F)sc2nc(-c3ccco3)ccc12	-22.5	14.5	-1.5	2.8	.	.	.
CC(=O)Nc1ccc(NC(=O)C(C)OC(=O)CCCOc2ccc(Cl)cc2C)cc1 (centres undefined)	2.3	-10.8	-0.4	-11.0	.	.	.
COc1cc(/C=C/C(=O)N2CCN(C(=O)/C=C/c3cc(OC)c(OC)c(OC)c3)CC2)cc(OC)c1OC	-0.8	46.2*	-0.2	2.2	19.8	-0.9	-20.8
Cc1ccc(/C=C/C(=O)NCCCc2ccccc2)cc1	0.7	48.8*	2.7	0.1	38.7	-1.2	-1.9
CCCOC(=O)C(C)n1cnc2sc(C)c(C)c2c1=O (centres undefined)	1.4	6.9	-4.6	-2.1	.	.	.
Cc1ccc2nc(-c3cccnc3)cc(C(=O)Nc3ccccc3[N+](=O)[O-])c2c1	-1.3	48.5*	-0.9	-4.9	61.5*	0.9	4.9
O=C(COc1ccc(Br)cc1)N1CCN(c2ccccc2)CC1	0.6	81.6*	-1.0	1.0	67.5*	0.2	7.7
O=C(NCCc1cccc(Cl)c1)c1ccc2c(c1)OCO2	1.9	7.1	0.5	0.9	.	.	.
O=C(CSc1ccc(Br)cc1)N1CCN(S(=O)(=O)c2ccccc2)CC1	2.1	89.7*	-0.1	2.2	66.8*	1.2	5.9
O=C(/C=C/c1ccccc1)N1CCN(c2ccccn2)CC1	1.3	88.0*	-1.3	2.9	74.1*	1.0	2.2
COc1ccc(-n2c(Cc3cccn3C)nnc2SCC(=O)Nc2cccc(C)c2C)cc1	-1.8	49.4*	1.5	0.9	24.7	-1.8	-7.8
C=CCNC(=O)/C(C#N)=C\c1cc(Cl)c(O)c(OCC)c1	-44.6	-13.5	1.2	-11.1	.	.	.
CC1(C)CC(O)C(C)(C)N1O (centres undefined)	0.8	-3.6	-1.1	0.0	.	.	.
Cc1c(C(=O)/C=C/N(C)C)nnn1-c1ccc(Cl)cc1C#N	-3.2	2.6	2.0	0.2	.	.	.
COC(=O)[C@@]1(Cc2ccc(F)cc2)[C@H]2c3cc(C(=O)N4CCCC4)n(CCc4c[nH]c5ccccc45)c3C[C@H]2CN1C(=O)c1ccccc1	-1.1	53.2*	-1.2	.	23.6	-0.2	-7.6
O=C(NC1CCCCCC1)c1ccc(=O)n(Cc2ccccc2)n1	-0.4	46.4*	-1.9	-2.6	35.4	0.4	6.8
COc1cccc(Sc2nc(-c3ccccc3)ncc2S(C)(=O)=O)c1	0.7	14.4	0.7	-1.0	.	.	.
Cc1cccc(NC(=O)c2ccc([N+](=O)[O-])s2)c1C	-0.7	-14.0	7.8	-0.8	.	.	.
Cc1ccc(S(=O)(=O)Nc2cc(=O)[nH]c(SCc3ccccc3Cl)n2)cc1	-0.9	-18.3	1.5	-8.0	.	.	.
CCCCNC(=O)CCn1nc(-c2ccc(C)cc2)c2ccccc2c1=O	-1.9	-1.1	2.0	0.5	.	.	.
CCOc1ccc(S(=O)(=O)N2CCN=C2c2ccccc2)c(C)c1C	1.5	-10.0	-1.5	0.7	.	.	.
COc1ccccc1N1CC(C(=O)Nc2cc(C(F)(F)F)ccc2N2CCCC2)CC1=O (centres undefined)	-1.4	-4.7	-3.6	-1.6	.	.	.
COCCn1c(-c2ccco2)csc1=Nc1cccnc1	-0.4	12.1	-2.9	1.3	.	.	.
Cc1ccc(NC(=O)c2sc3ncn(CC(=O)N4CCN(c5ccccn5)CC4)c(=O)c3c2C)cc1	-1.0	0.5	-0.7	.	.	.	.
Cc1ccc(NC(=S)NNC(=O)CSc2nc3ccccc3c(=O)n2-c2ccc(C)cc2)cc1	3.8	-0.2	3.2	0.9	.	.	.
SMILES	SENP1 FRET inh	EBI2 antag	MPTP block	NR3A LBD binder	EBI2 antag conf	EBI2 agonist	bGal counter
O=C1C=C(c2cccc3c2oc2ccccc23)C[C@@H](c2ccc(F)cc2)C1	2.8	76.1*	2.4	1.1	55.8*	0.1	-12.2
Nc1nc(-c2ccc(Br)cc2)cs1	5.1	-10.0	-3.7	-2.1	.	.	.
O=C(COC(=O)C1CC(O)CN1S(=O)(=O)c1ccc(Cl)cc1)c1ccccc1Cl (centres undefined)	1.8	0.1	-6.0	-2.1	.	.	.
Cc1ccc(C)c(S(=O)(=O)N2CCN(C(=O)CCNS(=O)(=O)c3ccc(C)c(C)c3)CC2)c1	0.3	6.7	-0.1	-0.6	.	.	.
COc1ccccc1N1CCN(C(=O)c2oc3ccc(Br)cc3c2C)CC1	0.9	75.2*	-1.3	3.7	44.9	2.2	0.1
Cc1ccc2cccc(N=Cc3c(C)[nH]n(-c4ccccc4)c3=O)c2n1	12.3	78.4*	-1.6	5.0	67.0*	-1.0	10.6
O=C1CC2(CCN(C(=O)COc3ccc(Cl)cc3)CC2)Oc2ccccc21	2.1	87.4*	-0.4	.	64.0*	-1.2	-12.5
O=C(O)c1ccc(-c2noc(-c3ccccc3Cl)n2)cc1	1.8	-5.1	1.2	0.6	.	.	.
CCc1ccc2oc(C(=O)N3CCN(C)CC3)cc(=O)c2c1	3.9	45.3*	-0.4	-1.9	7.8	1.2	6.4
COc1cccc(/C=C/C(=O)N2CCN(S(=O)(=O)c3ccccc3)CC2)c1OC	3.5	44.5*	0.8	-2.2	19.8	-0.2	2.8
COc1ccc(C(NC(=O)C(C)C)c2c(O)ccc3ccccc23)cc1OC (centres undefined)	2.0	-5.5	1.4	-1.1	.	.	.
Cc1nc(CS(=O)(=O)c2ccc(Cl)cc2)cc(Sc2ccccc2Cl)n1	1.5	70.6*	1.5	-3.5	47.5	0.1	3.3
COc1ccc(C(c2nnnn2C2CCCCC2)N2CCN(C/C=C/c3ccccc3)CC2)cc1 (centres undefined)	-0.5	60.1*	-0.3	.	43.7	0.0	5.0
Cc1ccc(N(C(=O)c2snc(C(N)=O)c2N)C(C(=O)NC2CCCC2)c2ccc(C)o2)cc1 (centres undefined)	-19.8	67.8*	1.0	-0.1	69.9*	-1.8	-20.9
COc1ccc(/C=C/C(=O)N2CCN(S(=O)(=O)/C=C/c3ccccc3)CC2)cc1OC	1.2	88.6*	-0.5	-2.7	73.2*	-0.2	-19.6
Cc1nc(CS(=O)(=O)c2ccccc2)cc(Sc2ccc(Cl)cc2)n1	0.5	45.9*	-0.1	-8.3	28.7	-1.3	-10.9
COc1ccccc1NC(=O)Nc1ccc(CC#N)cc1	0.5	-4.1	0.7	-5.3	.	.	.
COc1ccc(Nc2cc(C)c3c(O)cccc3n2)cc1	2.4	5.7	35.9	-4.9	.	.	.
Cc1ccc(-c2cc(-c3ccccc3)no2)cc1	-1.5	12.2	1.2	0.8	.	.	.
S=C(NCCCN1CCOCC1)Nc1ccc(Cl)cc1Cl	0.6	-5.2	0.1	0.1	.	.	.
CCOC(=O)c1cnn(-c2nc(-c3cccc(F)c3)cs2)c1C(F)(F)F	1.5	47.7*	4.4	-11.4	42.6	1.9	3.2
